Measurements reported in ChEMBL document CHEMBL1806460, “Synthesis of rotenoid derivatives with cytotoxic and topoisomerase II inhibitory activities” (Bioorg Med Chem Lett, 2011).

Key:
[1] = target: DNA topoisomerase 2-alpha (Homo sapiens) (UniProt P11388); experiment: Inhibition of human topoisomerase 2alpha-mediated relaxation of supercoiled pBR322 at 100 uM after 30 mins by electrophoresis analysis
[2] = test system: BT-474; experiment: Cytotoxicity against human BT474 cells after 3 days by MTT assay; type: functional, cell-based; details: BT-474, 72 h
Procedure, shortened: (§1)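 Cells were cultured per supplier instructions at 2–4 × 10⁴ cells/well in medium with 10% (v/v) FBS, overnight at 37 °C under 5% CO₂. Compounds were then added, and after 3 days MTT was added to 0.5 mg/mL final for 4 h. Medium was replaced for solubilization with glycine pH 10.5. Doxorubicin was the positive control, and IC₅₀ values were derived.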

[3] = test system: KB; experiment: Cytotoxicity against human KB cells after 3 days by MTT assay; type: functional, cell-based; details: 72 h; procedure, shortened: as §1
[4] = test system: HepG2; experiment: Cytotoxicity against human HepG2 cells after 3 days by MTT assay; type: functional, cell-based; details: HepG2, 72 h; procedure, shortened: as §1
[5] = test system: SW-620; experiment: Cytotoxicity against human SW620 cells after 3 days by MTT assay; type: functional, cell-based; details: SW-620, 72 h; procedure, shortened: as §1
[6] = Cytotoxicity against human ChaGo cells after 3 days by MTT assay; type: functional, cell-based; details: 72 h; procedure, shortened: as §1
[7] = Cytotoxicity against human KATO cells after 3 days by MTT assay; type: functional, cell-based; details: 72 h; procedure, shortened: as §1
[8] = test system: MCF7; experiment: Cytotoxicity against human MCF7 cells after 3 days by MTT assay; type: functional, cell-based; details: MCF7, 72 h; procedure, shortened: as §1
[9] = test system: NCI-H187; experiment: Cytotoxicity against human NCI-H187 cells after 3 days by MTT assay; type: functional, cell-based; details: NCI-H187, 72 h; procedure, shortened: as §1
[10] = test system: Nucleic Acid; experiment: Binding affinity to calf thymus DNA assessed as increase in melting temperature (reference value: 56.4 degC); type: nucleic-acid assay; details: Bos taurus
[11] = test system: Nucleic Acid; experiment: Binding affinity to calf thymus DNA assessed as change in melting temperature; type: nucleic-acid assay; details: Bos taurus
[12] = target: DNA topoisomerase 2-alpha (Homo sapiens) (UniProt P11388); experiment: Inhibition of human topoisomerase 2alpha-mediated relaxation of supercoiled pBR322 at 20 uM after 30 mins by electrophoresis analysis

Sequence of DNA topoisomerase 2-alpha (Homo sapiens) (P11388 whole entry): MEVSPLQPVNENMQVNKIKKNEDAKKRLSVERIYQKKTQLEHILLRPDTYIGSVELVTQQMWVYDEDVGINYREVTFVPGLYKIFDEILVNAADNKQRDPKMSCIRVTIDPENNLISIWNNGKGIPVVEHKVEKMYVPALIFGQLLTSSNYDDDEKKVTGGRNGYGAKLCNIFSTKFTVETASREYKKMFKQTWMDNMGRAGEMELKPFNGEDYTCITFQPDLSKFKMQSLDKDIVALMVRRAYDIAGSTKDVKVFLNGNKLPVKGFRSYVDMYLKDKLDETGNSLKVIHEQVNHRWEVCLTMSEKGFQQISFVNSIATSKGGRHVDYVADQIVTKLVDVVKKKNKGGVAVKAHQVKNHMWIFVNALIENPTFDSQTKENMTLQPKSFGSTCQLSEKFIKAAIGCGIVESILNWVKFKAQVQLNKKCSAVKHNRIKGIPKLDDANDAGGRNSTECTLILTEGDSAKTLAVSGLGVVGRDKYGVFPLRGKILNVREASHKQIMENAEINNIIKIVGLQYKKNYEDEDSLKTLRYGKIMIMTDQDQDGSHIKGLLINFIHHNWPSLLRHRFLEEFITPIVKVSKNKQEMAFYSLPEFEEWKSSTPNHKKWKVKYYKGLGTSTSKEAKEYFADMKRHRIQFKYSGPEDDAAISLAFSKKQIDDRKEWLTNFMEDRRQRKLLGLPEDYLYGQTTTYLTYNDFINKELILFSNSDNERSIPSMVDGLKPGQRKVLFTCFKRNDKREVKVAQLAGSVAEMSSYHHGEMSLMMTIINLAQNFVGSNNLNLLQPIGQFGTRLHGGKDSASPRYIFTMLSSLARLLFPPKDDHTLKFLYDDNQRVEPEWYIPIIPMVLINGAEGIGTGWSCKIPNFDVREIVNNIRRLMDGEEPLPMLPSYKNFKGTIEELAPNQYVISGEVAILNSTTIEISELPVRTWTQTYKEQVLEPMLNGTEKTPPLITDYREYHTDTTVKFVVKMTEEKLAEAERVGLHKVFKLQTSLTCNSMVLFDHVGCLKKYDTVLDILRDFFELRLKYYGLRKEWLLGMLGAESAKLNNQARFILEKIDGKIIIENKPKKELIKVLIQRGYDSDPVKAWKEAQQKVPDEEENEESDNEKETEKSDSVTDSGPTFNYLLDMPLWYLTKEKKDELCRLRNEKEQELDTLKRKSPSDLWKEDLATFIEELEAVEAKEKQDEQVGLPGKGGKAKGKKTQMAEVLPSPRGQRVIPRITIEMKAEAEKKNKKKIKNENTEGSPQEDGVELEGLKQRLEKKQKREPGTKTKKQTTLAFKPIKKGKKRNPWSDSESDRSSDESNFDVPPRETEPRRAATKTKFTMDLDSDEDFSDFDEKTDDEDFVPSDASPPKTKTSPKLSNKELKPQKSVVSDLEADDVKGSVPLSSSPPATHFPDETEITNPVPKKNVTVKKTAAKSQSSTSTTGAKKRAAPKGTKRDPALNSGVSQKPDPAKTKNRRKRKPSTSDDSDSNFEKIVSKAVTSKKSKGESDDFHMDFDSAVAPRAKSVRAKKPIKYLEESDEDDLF

SMILES	inhibition [1] [%]	IC50 [2] [µM]	IC50 [3] [µM]	IC50 [4] [µM]	IC50 [5] [µM]	IC50 [6] [µM]	IC50 [7] [µM]	IC50 [8] [µM]	IC50 [9] [µM]	Tm [10] [°C]	ΔTm [11] [°C]	inhibition [12] [%]
COc1cc(OCC(O)CNCCc2ccccc2)c2c(c1)O[C@@H]1COc3cc(OC)c(OC)cc3[C@]1(O)C2=O (mixture of isomers)	66.7	> 100	23.5	> 100	> 100	> 100	> 100	3.05	13.6			
COc1cc(OCC(O)CNCCN2CCOCC2)c2c(c1)O[C@@H]1COc3cc(OC)c(OC)cc3[C@]1(O)C2=O (mixture of isomers)	77.1	0.45	26.3	0.56	0.54	40.2	1.94	36.8	4.7	66.1	8.8	
COc1cc(OCC2CO2)c2c(c1)O[C@@H]1COc3cc(OC)c(OC)cc3[C@]1(O)C2=O (mixture of isomers)	68.3	0.45	32.9	0.55	0.38	0.57	0.63	5.63	27.8	59.3	2	
COc1cc(OCC(O)CCl)c2c(c1)O[C@@H]1COc3cc(OC)c(OC)cc3[C@]1(O)C2=O (mixture of isomers)	58.3	1.57	14.8	0.81	1.09	> 100	1.09	24.9	6.61			
COc1cc(OCC(O)CN2CCC(=O)CC2)c2c(c1)O[C@@H]1COc3cc(OC)c(OC)cc3[C@]1(O)C2=O (mixture of isomers)	54.2	> 100	> 100	> 100	> 100	> 100	> 100	48.6	> 100			
COc1cc(OCC(O)CN2CCOCC2)c2c(c1)O[C@@H]1COc3cc(OC)c(OC)cc3[C@]1(O)C2=O (mixture of isomers)	93.5	0.34	26.5	0.61	0.73	0.61	> 100	31.7	2.93	65.1	7.8	47.1
COc1cc(OCC(O)CO)c2c(c1)O[C@@H]1COc3cc(OC)c(OC)cc3[C@]1(O)C2=O (mixture of isomers)	38.8	> 100	13.4	> 100	8.04	> 100	> 100	> 100	13.9			
COc1cc(OCC(O)CNCc2ccccc2)c2c(c1)O[C@@H]1COc3cc(OC)c(OC)cc3[C@]1(O)C2=O (mixture of isomers)	81.7	0.62	32.3	0.72	0.59	31	0.67	34.6	35.5	68	10.7	
COc1cc(OCC(O)CNCC(O)c2ccccc2)c2c(c1)O[C@@H]1COc3cc(OC)c(OC)cc3[C@]1(O)C2=O (mixture of isomers)	60.4	> 100	46.4	> 100	> 100	> 100	> 100		22.1			
COc1cc(O)c2c(c1)O[C@@H]1COc3cc(OC)c(OC)cc3[C@]1(O)C2=O	72.1	> 100	13.3	> 100	> 100	> 100	> 100	23.7	3.12	57.3		
COc1cccc2c1C(=O)c1c(O)c3c(c(O)c1C2=O)C[C@@](O)(C(=O)CO)C[C@@H]3O[C@H]1C[C@H](N)[C@H](O)[C@H](C)O1 [DOXORUBICIN]	72.1	0.07	2.01	0.26	0.23	0.83	0.33		0.03			
COc1cc(OCC(O)CN(CCO)CCO)c2c(c1)O[C@@H]1COc3cc(OC)c(OC)cc3[C@]1(O)C2=O (stereo not given in full)	49.1	> 100	> 100	> 100	> 100	> 100	> 100	> 100	> 100			
COCC(O)COc1cc(OC)cc2c1C(=O)[C@@]1(O)c3cc(OC)c(OC)cc3OC[C@H]1O2 (mixture of isomers)	58.4	> 100	46.9	> 100	> 100	> 100	> 100	> 100	11.7			
